Results reported in article PMC4417838 (International Journal for Parasitology: Drugs and Drug …, 2015).
Values after ≈ are worked out from the molar mass of the structure shown. “Also recorded” adds a separate entry of the source. Where two headings read alike, the source gives them in different places.

Key:
Stability observation = assay type: physicochemical
P. falciparum strain Dd2 = experiment: Malstat assay, growth inhibition of P. falciparum Dd2; assay type: cell-based, Plasmodium falciparum; settings: for Selectivity index SI (Dd2): CC50 (MCF7)/IC50 (Dd2); for IC50: Plasmodium falciparum, DD2, read-out: Mean IC50 ± SD Dd2
MTT cytotoxicity assay = assay type: cell-based; settings: human, MCF-7 cells
[1] = tested on: P. falciparum strain NF54; experiment: Malstat assay, growth inhibition of P. falciparum NF54; assay type: cell-based, Plasmodium falciparum; settings: for Selectivity index SI (NF54): CC50 (MCF7)/IC50 (NF54); for times more potent than tryptanthrin: CQ-sensitive strain; for IC50: Plasmodium falciparum; for gain in activity over the parent compound tryptanthrin: mono-derivatization at position 8, strain not stated
[2] = tested on: P. falciparum NF54 mature gametocytes; experiment: Exflagellation assay; assay type: cell-based, Plasmodium falciparum; settings: compound at IC90 concentration, 15 min and 24 h incubation
In short: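 Mature NF54 gametocyte cultures (from day 13) were split into two flasks, one with test compound and one with DMSO only. Aliquots taken after 15 min at 37 °C and after 24 h were activated with xanthurenic acid for 15 min, pelleted, and resuspended in medium containing 100 µM xanthurenic acid. Exflagellation centres were counted in 30 fields relative to the DMSO control. The experiment was run twice, on separately seeded cultures.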

Solubility in DMSO = assay type: physicochemical; settings: organic solvent or mixture
[3] = tested on: P. falciparum NF54 gametocytes; experiment: Gametocyte toxicity test; assay type: cell-based, Plasmodium falciparum; settings: nanomolar concentrations, positive control
In short: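 NF54 was seeded at 1–2% parasitemia and 5% hematocrit in RPMI/HEPES/hypoxanthine/bicarbonate with 10% human serum, under 5% O2/5% CO2/90% N2 at 37 °C, with medium changed daily. Stage II gametocytes were plated in triplicate with compound for 48 h, then kept in compound-free medium to day 7. Stage IV–V gametocytes per 1000 erythrocytes were counted on Giemsa smears and normalised to the DMSO control; means were compared by one-way ANOVA with Tukey's test.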

[4] = NF54, read-out: Mean IC50 ± SD NF54
[5] = DD2|NF54, read-out: IC50 (considered not effective)

Compound | Selectivity index SI (Dd2) (P. falciparum strain Dd2) | IC50 (P. falciparum strain Dd2) | CC50 (MTT cytotoxicity assay) | Selectivity index SI (NF54) [1] | IC50 [1, 4] | other results
O=C1c2ccccc2-n2c1nc1ccc([N+](=O)[O-])cc1c2=O [2-Nitrotryptanthrin] | – | – | – | – | – | stability (Stability observation): highly unstable
O=C1c2cc(Br)ccc2-n2c1nc1cc(Cl)ccc1c2=O [BT1, 8-Bromo-3-chloro-indolo [2,1-b] quinazoline-6,12-dione] | 10 | 238 ± 80 nM | 2380 ± 1 nM | 66 | 36 ± 17 nM | times more potent than tryptanthrin [1]: at least 5
O=C1c2cc(Br)ccc2-n2c1nc1ccc(Cl)cc1c2=O [BT2, 8-Bromo-2-chloro-indolo [2,1-b] quinazoline-6,12-dione] | >800 | 123 ± 62 nM | > 100000 nM | >2000 | 36 ± 24 nM | times more potent than tryptanthrin [1]: at least 5
COc1cc2nc3n(c(=O)c2cc1OC)-c1ccc(Br)cc1C3=O [BT3, 8-Bromo-2,3-dimethoxy-indolo[2,1-b]quinazoline-6,12-dione] | >100 | 761 ± 194 nM | > 100000 nM | >1000 | 88 ± 41 nM | –
O=C(O)c1ccc2c(=O)n3c(nc2c1)C(=O)c1cc(Br)ccc1-3 [BT4, 8-Bromo-6,12-dioxo-6,12-dihydro-indolo[2,1-b] quinazoline-3-carboxylic acid] | – | > 50000 nM | 71000 ± 39700 nM | – | > 50000 nM | IC50 [1, 5]: > 50000 nM
COC(=O)c1ccc2c(=O)n3c(nc2c1)C(=O)c1cc(Br)ccc1-3 [BT5, 8-Bromo-6,12-dioxo-6,12-dihydro-indolo[2,1-b] quinazoline-3-carboxylic acid methylester] | 40 | 287 ± 24 nM | 11500 ± 5420 nM | 70.9 | 162 ± 93 nM | –
CCN(CC)CCCC(C)Nc1ccnc2cc(Cl)ccc12 (stereo not drawn) [CQ, Chloroquine, reference compound] | – | 294 ± 30 nM | > 100000 nM | – | 21 ± 2 nM | times more potent against CQ-sensitive strain compared with the resistant strain ([1]; CQ-sensitive versus CQ-resistant strain): 13; IC50 ([1]; NF54): 20 nM
Cc1ccc2c(c1)C(=O)c1nc3ccccc3c(=O)n1-2 [Compound T1, 8-Methyl-indolo [2,1-b] quinazoline-6,12-dione] | >400 | 216 ± 116 nM | > 100000 nM | >1000 | 85 ± 37 nM | gain in activity over the parent compound tryptanthrin [1]: approximately three times
O=C1c2cc(Br)ccc2-n2c1nc1ccccc1c2=O [Compound T2, 8-Bromo-indolo [2,1-b] quinazoline-6,12-dione] | 110.2 | 95 ± 58 nM | 10500 ± 1520 nM | 129.3 | 81 ± 8 nM | gain in activity over the parent compound tryptanthrin [1]: approximately three times
Cc1cccc2c1C(=O)c1nc3ccccc3c(=O)n1-2 [Compound T3, 7-Methyl-indolo [2,1-b] quinazoline-6,12-dione] | 29.3 | 602 ± 115 nM | 17600 ± 300 nM | 39.2 | 450 ± 98 nM | –
O=C1c2cc([N+](=O)[O-])ccc2-n2c1nc1ccccc1c2=O [Compound T4, 8-Nitro-indolo [2,1-b] quinazoline-6,12-dione] | 29 | 165 ± 55 nM | 4780 ± 490 nM | 45.1 | 106 ± 38 nM | gain in activity over the parent compound tryptanthrin [1]: approximately three times
O=C1c2cc(F)ccc2-n2c1nc1ccccc1c2=O [Compound T6, 8-Fluoro-indolo [2,1-b] quinazoline-6,12-dione] | 175.6 | 100 ± 15 nM | 17500 ± 650 nM | 306.5 | 57 ± 10 nM | times more potent than tryptanthrin [1]: at least 5; gain in activity over the parent compound tryptanthrin [1]: approximately three times
O=C1c2cc(Cl)ccc2-n2c1nc1ccccc1c2=O [Compound T7, 8-Chloro-indolo [2,1-b] quinazoline-6,12-dione] | 158.5 | 172 ± 18 nM | 27200 ± 6680 nM | 286.1 | 95 ± 33 nM | gain in activity over the parent compound tryptanthrin [1]: approximately three times
O=C1c2ccccc2-n2c1nc1cc(Cl)ccc1c2=O [Compound T8, 3-Chloro-indolo [2,1-b] quinazoline-6,12-dione] | 103.5 | 165 ± 81 nM | 17100 ± 4260 nM | 186 | 92 ± 3 nM | reduction of exflagellation of microgametes [2]: neither tryptanthrin nor T8 were able to significantly inhibit the exflagellation; also recorded: no influence on exflagellation
O=C1c2cc([N+](=O)[O-])ccc2-n2c1nc1cc(Cl)ccc1c2=O [NT1, 3-Chloro-8-nitro-indolo [2,1-b] quinazoline-6,12-dione] | 168.7 | 31 ± 5 nM | 5150 ± 110 nM | 155.9 | 33 ± 4 nM | times more active than tryptanthrin (P. falciparum strain Dd2; CQ-resistant strain): 3.3; solubility (Solubility in DMSO): 10 mM (≈ 3280 µg/mL); times more potent than tryptanthrin [1]: at least 5; IC50 ([1]; NF54): 30 nM
O=C1c2cc([N+](=O)[O-])ccc2-n2c1nc1ccc(Cl)cc1c2=O [NT2, 2-Chloro-8-nitro-indolo [2,1-b] quinazoline-6,12-dione] | 136.5 | 91 nM | 12500 ± 230 nM | 96.7 | 129 ± 22 nM | –
COc1cc2nc3n(c(=O)c2cc1OC)-c1ccc([N+](=O)[O-])cc1C3=O [NT3, 2,3-Dimethoxy-8-nitro-indolo [2,1-b] quinazoline-6,12-dione] | 113.2 | 134 ± 47 nM | 15200 ± 4410 nM | 53.6 | 283 ± 93 nM | –
O=C(O)c1ccc2c(=O)n3c(nc2c1)C(=O)c1cc([N+](=O)[O-])ccc1-3 [NT4, 8-Nitro-6,12-dioxo-6,12-dihydro-indolo[2,1-b]quinazoline-3-carboxylic acid] | – | > 50000 nM | > 100000 nM | – | > 50000 nM | IC50 [1, 5]: > 50000 nM
COC(=O)c1ccc2c(=O)n3c(nc2c1)C(=O)c1cc([N+](=O)[O-])ccc1-3 [NT5, 8-Nitro-6,12-dioxo-6,12-dihydro-indolo[2,1-b] quinazoline-3-carboxylic acid methyl ester] | 72.1 | 166 ± 36 nM | 12000 ± 500 nM | 71.7 | 167 ± 67 nM | –
O=C1c2cc([N+](=O)[O-])ccc2-n2c1nc1cc(Br)ccc1c2=O [NT6, 3-Bromo-8-nitro-indolo [2,1-b] quinazoline-6,12-dione] | 174 | 101 ± 68 nM | 17500 ± 770 nM | 243.3 | 72 ± 23 nM | –
O=C1c2ccccc2-n2c1nc1ccccc1c2=O [TRYP, indolo-[2,1-b]-quinazoline-6, 12-Dione, reference compound] | – | 114 ± 17 nM | 45900 ± 700 nM | – | 288 ± 87 nM | –
CC[C@H](C)[C@H](NC(=O)[C@H]([C@@H](C)CC)N(C)C(C)=O)C(=O)N[C@H](C(=O)N[C@@H](CC(C)C)C(=O)[C@@]1(C)CO1)[C@@H](C)O [epoxomicin] | – | – | – | – | – | effect on gametocytes in culture [3]: fully eliminate the gametocytes
